From ChEMBL document CHEMBL4257551, “Glycyrrhizic acid from licorice down-regulates inflammatory responses via blocking MAPK and PI3K/Akt-dependent NF-κB signalling pathways in TPA-induced skin inflammation” (2018)
Activity calls are given as the source filed them. The calls are words filed in the database; no cut-off is given here.

What was measured:
[1] = system: Mus musculus; assay: Antiinflammatory activity against TPA-induced ear edema in BALB/c mouse assessed as decrease in weight of ear punches at 5 mg administered topically for 15 mins prior to TPA challenge and measured after 24 hrs relative to control; format: functional; set-up: scale not given: the % may be the effect or the level left
[2] = system: Mus musculus; assay: Antiinflammatory activity against TPA-induced ear edema in BALB/c mouse assessed as decrease in p38 phosphorylation in edema administered topically for 15 mins prior to TPA challenge by immunohistochemical method; format: functional, organism-based
[3] = system: Mus musculus; assay: Antiinflammatory activity against TPA-induced ear edema in BALB/c mouse assessed as decrease in Akt expression in edema at 50 to 200 mM administered topically for 15 mins prior to TPA challenge by immunohistochemical method; format: functional, organism-based
[4] = system: Mus musculus; assay: Antiinflammatory activity against TPA-induced ear edema in BALB/c mouse assessed as decrease in ear punches at 150 mM administered topically for 15 mins prior to TPA challenge and measured after 6 hrs relative to control; format: functional; set-up: scale not given: the % may be the effect or the level left
In short: (§1)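 Female BALB/c mice, 4–5 weeks old, n = 3 per group. Both ears received 30 μL of test solution in DMSO:methylene chloride (20:80) at 50, 100, 150 or 200 mM. Topical TPA (30 μL, 25 μg mL⁻¹) followed 15 min later. Mice were killed at 6 h, and two 6 mm punches per animal were weighed. Controls had vehicle then acetone. Mean ± SD of six experiments in triplicate.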

[5] = system: Mus musculus; assay: Antiinflammatory activity against TPA-induced ear edema in BALB/c mouse assessed as decrease in PI3K p85 phosphorylation in edema administered topically for 15 mins prior to TPA challenge by immunohistochemical method; format: functional, organism-based
[6] = system: Mus musculus; assay: Antiinflammatory activity against TPA-induced ear edema in BALB/c mouse assessed as decrease in COX2 expression in edema administered topically for 15 mins prior to TPA challenge by immunohistochemical method; format: functional, organism-based
[7] = system: Mus musculus; assay: Antiinflammatory activity against TPA-induced ear edema in BALB/c mouse assessed as weight of ear punches at 200 mM administered topically for 15 mins prior to TPA challenge and measured after 24 hrs (reference value: 12.1 +/- 0.2 mg); format: functional
[8] = system: Mus musculus; assay: Antiinflammatory activity against TPA-induced ear edema in BALB/c mouse assessed as weight of ear punches at 200 mM, ip administered 15 mins prior to TPA challenge and measured after 3 hrs (reference value: 8.3 +/- 0.1 mg); format: functional
[9] = system: Mus musculus; assay: Antiinflammatory activity against TPA-induced ear edema in BALB/c mouse assessed as decrease in p65 phosphorylation in edema administered topically for 15 mins prior to TPA challenge by immunohistochemical method; format: functional, organism-based
[10] = system: Mus musculus; assay: Antiinflammatory activity against TPA-induced ear edema in BALB/c mouse assessed as decrease in PI3K p85 expression in edema at 50 to 200 mM administered topically for 15 mins prior to TPA challenge by immunohistochemical method; format: functional, organism-based
[11] = system: Mus musculus; assay: Antiinflammatory activity against TPA-induced ear edema in BALB/c mouse assessed as decrease in ear punches at 50 mM administered topically for 15 mins prior to TPA challenge and measured after 6 hrs relative to control; format: functional; set-up: scale not given: the % may be the effect or the level left; in short: as §1
[12] = system: Mus musculus; assay: Antiinflammatory activity against TPA-induced ear edema in BALB/c mouse assessed as decrease in leucocyte infiltration in edema administered topically for 15 mins prior to TPA challenge and measured after 6 hrs by hematoxylin/eosin staining-based microscopic method; format: functional, organism-based
In short: (§2)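 Female BALB/c mice were pretreated topically at 50–200 mM, then given TPA. Ears were taken at 6 h, fixed in 4% PFA, decalcified in EDTA, paraffin-embedded and sectioned at 4 μm for H&E. Epidermal hyperplasia and dermal leukocyte infiltration were scored in at least five regions at 200×. ANOVA with Dunnett's test.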

[13] = system: Mus musculus; assay: Antiinflammatory activity against TPA-induced ear edema in BALB/c mouse assessed as decrease in weight of ear punches at 5 mg administered topically for 15 mins prior to TPA challenge and measured after 48 hrs relative to control; format: functional; set-up: scale not given: the % may be the effect or the level left
[14] = system: Mus musculus; assay: Antiinflammatory activity against TPA-induced ear edema in BALB/c mouse assessed as weight of ear punches at 200 mM, ip administered 15 mins prior to TPA challenge and measured after 24 hrs (reference value: 12.1 +/- 0.2 mg); format: functional
[15] = system: Mus musculus; assay: Antiinflammatory activity against TPA-induced ear edema in BALB/c mouse assessed as decrease in weight of ear punches at 5 mg administered topically for 15 mins prior to TPA challenge and measured after 3 hrs relative to control; format: functional; set-up: scale not given: the % may be the effect or the level left
[16] = system: Mus musculus; assay: Antiinflammatory activity against TPA-induced ear edema in BALB/c mouse assessed as weight of ear punches at 200 mM, po administered 15 mins prior to TPA challenge and measured after 3 hrs (reference value: 8.3 +/- 0.1 mg); format: functional
[17] = system: Mus musculus; assay: Antiinflammatory activity against TPA-induced ear edema in BALB/c mouse assessed as decrease in weight of ear punches at 200 mM, po administered 15 mins prior to TPA challenge and measured after 24 hrs relative to control; format: functional; set-up: scale not given: the % may be the effect or the level left
[18] = system: Mus musculus; assay: Antiinflammatory activity against TPA-induced ear edema in BALB/c mouse assessed as decrease in IkappaBalpha degradation in edema administered topically for 15 mins prior to TPA challenge by immunohistochemical method; format: functional, organism-based
[19] = system: Mus musculus; assay: Antiinflammatory activity against TPA-induced ear edema in BALB/c mouse assessed as decrease in weight of ear punches at 5 mg administered topically for 15 mins prior to TPA challenge and measured after 12 hrs relative to control; format: functional; set-up: scale not given: the % may be the effect or the level left
[20] = system: Mus musculus; assay: Antiinflammatory activity against TPA-induced ear edema in BALB/c mouse assessed as decrease in Akt phosphorylation in edema administered topically for 15 mins prior to TPA challenge by immunohistochemical method; format: functional, organism-based
[21] = system: Mus musculus; assay: Antiinflammatory activity against TPA-induced ear edema in BALB/c mouse assessed as weight of ear punches at 200 mM, ip administered 15 mins prior to TPA challenge and measured after 48 hrs (reference value: 11.4 +/- 0.3 mg); format: functional
[22] = system: Mus musculus; assay: Antiinflammatory activity against TPA-induced ear edema in BALB/c mouse assessed as weight of ear punches at 200 mM, po administered 15 mins prior to TPA challenge and measured after 12 hrs (reference value: 12.4 +/- 0.1 mg); format: functional
[23] = system: Mus musculus; assay: Antiinflammatory activity against TPA-induced ear edema in BALB/c mouse assessed as weight of ear punches at 200 mM, ip administered 15 mins prior to TPA challenge and measured after 6 hrs (reference value: 12.5 +/- 0.3 mg); format: functional
[24] = system: Mus musculus; assay: Antiinflammatory activity against TPA-induced ear edema in BALB/c mouse assessed as decrease in ear punches administered topically for 15 mins prior to TPA challenge and measured after 6 hrs; format: functional, organism-based; in short: as §1
[25] = system: Mus musculus; assay: Antiinflammatory activity against TPA-induced ear edema in BALB/c mouse assessed as weight of ear punches at 200 mM administered topically for 15 mins prior to TPA challenge and measured after 12 hrs (reference value: 12.4 +/- 0.1 mg); format: functional
[26] = system: Mus musculus; assay: Antiinflammatory activity against TPA-induced ear edema in BALB/c mouse assessed as weight of ear punches at 200 mM, po administered 15 mins prior to TPA challenge and measured after 6 hrs (reference value: 12.5 +/- 0.3 mg); format: functional
[27] = system: Mus musculus; assay: Antiinflammatory activity against TPA-induced ear edema in BALB/c mouse assessed as decrease in iNOS expression in edema administered topically for 15 mins prior to TPA challenge by immunohistochemical method; format: functional, organism-based
[28] = system: Mus musculus; assay: Antiinflammatory activity against TPA-induced ear edema in BALB/c mouse assessed as decrease in ERK1/2 phosphorylation in edema administered topically for 15 mins prior to TPA challenge by immunohistochemical method; format: functional, organism-based
[29] = system: Mus musculus; assay: Antiinflammatory activity against TPA-induced ear edema in BALB/c mouse assessed as decrease in ear punches at 100 mM administered topically for 15 mins prior to TPA challenge and measured after 6 hrs relative to control; format: functional; set-up: scale not given: the % may be the effect or the level left; in short: as §1
[30] = system: Mus musculus; assay: Antiinflammatory activity against TPA-induced ear edema in BALB/c mouse assessed as decrease in IkappaBalpha phosphorylation in edema administered topically for 15 mins prior to TPA challenge by immunohistochemical method; format: functional, organism-based
[31] = system: Mus musculus; assay: Antiinflammatory activity against TPA-induced ear edema in BALB/c mouse assessed as decrease in weight of ear punches at 200 mM, po administered 15 mins prior to TPA challenge and measured after 48 hrs relative to control; format: functional; set-up: scale not given: the % may be the effect or the level left
[32] = system: Mus musculus; assay: Antiinflammatory activity against TPA-induced ear edema in BALB/c mouse assessed as decrease in epidermal hyperplasia in edema administered topically for 15 mins prior to TPA challenge and measured after 6 hrs by hematoxylin/eosin staining-based microscopic method; format: functional, organism-based; in short: as §2
[33] = system: Mus musculus; assay: Antiinflammatory activity against TPA-induced ear edema in BALB/c mouse assessed as decrease in 18F-FDG uptake in ears administered topically for 15 mins prior to TPA challenge and measured after 24 hrs by microPET-CT imaging method; format: functional, organism-based
In short: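 CT-guided regions of interest were drawn over the ears, and uptake was expressed as SUVmax and SUVmean. Dosing was 200 mM in DMSO:methylene chloride (20:80) on the ears before topical TPA.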

[34] = system: Mus musculus; assay: Antiinflammatory activity against TPA-induced ear edema in BALB/c mouse assessed as decrease in ear punches at 200 mM administered topically for 15 mins prior to TPA challenge and measured after 6 hrs relative to control; format: functional; set-up: scale not given: the % may be the effect or the level left; in short: as §1
[35] = system: Mus musculus; assay: Antiinflammatory activity against TPA-induced ear edema in BALB/c mouse assessed as weight of ear punches at 200 mM, ip administered 15 mins prior to TPA challenge and measured after 12 hrs (reference value: 12.4 +/- 0.1 mg); format: functional
[36] = system: Mus musculus; assay: Antiinflammatory activity against TPA-induced ear edema in BALB/c mouse assessed as decrease in weight of ear punches at 5 mg administered topically for 15 mins prior to TPA challenge and measured after 6 hrs relative to control; format: functional; set-up: scale not given: the % may be the effect or the level left
[37] = system: Mus musculus; assay: Antiinflammatory activity against TPA-induced ear edema in BALB/c mouse assessed as weight of ear punches at 200 mM administered topically for 15 mins prior to TPA challenge and measured after 3 hrs (reference value: 8.3 +/- 0.1 mg); format: functional
[38] = system: Mus musculus; assay: Antiinflammatory activity against TPA-induced ear edema in BALB/c mouse assessed as weight of ear punches at 200 mM administered topically for 15 mins prior to TPA challenge and measured after 48 hrs (reference value: 11.4 +/- 0.3 mg); format: functional
[39] = system: Mus musculus; assay: Antiinflammatory activity against TPA-induced ear edema in BALB/c mouse assessed as weight of ear punches at 5 mM administered topically for 15 mins prior to TPA challenge and measured after 6 hrs (reference value: 12.5 +/- 0.3 mg); format: functional
[40] = system: Mus musculus; assay: Antiinflammatory activity against TPA-induced ear edema in BALB/c mouse assessed as weight of ear punches at 5 mM administered topically for 15 mins prior to TPA challenge and measured after 48 hrs (reference value: 11.4 +/- 0.3 mg); format: functional
[41] = system: Mus musculus; assay: Antiinflammatory activity against TPA-induced ear edema in BALB/c mouse assessed as weight of ear punches at 5 mM administered topically for 15 mins prior to TPA challenge and measured after 24 hrs (reference value: 12.1 +/- 0.2 mg); format: functional
[42] = system: Mus musculus; assay: Antiinflammatory activity against TPA-induced ear edema in BALB/c mouse assessed as weight of ear punches at 5 mM administered topically for 15 mins prior to TPA challenge and measured after 12 hrs (reference value: 12.4 +/- 0.1 mg); format: functional
[43] = system: Mus musculus; assay: Antiinflammatory activity against TPA-induced ear edema in BALB/c mouse assessed as weight of ear punches at 5 mM administered topically for 15 mins prior to TPA challenge and measured after 3 hrs (reference value: 8.3 +/- 0.1 mg); format: functional

CC1(C)[C@@H](O[C@H]2O[C@H](C(=O)O)[C@@H](O)[C@H](O)[C@H]2O[C@@H]2O[C@H](C(=O)O)[C@@H](O)[C@H](O)[C@H]2O)CC[C@]2(C)[C@H]3C(=O)C=C4[C@@H]5C[C@@](C)(C(=O)O)CC[C@]5(C)CC[C@@]4(C)[C@]3(C)CC[C@@H]12 [GLYCYRRHIZIN]
Activity [1]: 89.9%
Activity [2]: Dose-dependent effect
Activity [3]: Active
Activity [4]: 63%
Activity [5]: Dose-dependent effect
Activity [6]: Dose-dependent effect
Activity [7]: 5.9 mg
Activity [8]: 7.8 mg
Activity [9]: Dose-dependent effect
Activity [10]: Active
Activity [11]: 31.5%
Activity [12]: Dose-dependent effect
Activity [13]: 88.7%
Activity [14]: 13.5 mg
Activity [15]: 87.1%
Activity [16]: 8 mg
Activity [17]: 66.7%
Activity [18]: Dose-dependent effect
Activity [19]: 87.5%
Activity [20]: Dose-dependent effect
Activity [21]: 13.1 mg
Activity [22]: 12.1 mg
Activity [23]: 14.6 mg
Activity [24]: Dose-dependent effect
Activity [25]: 6.1 mg
Activity [26]: 12.3 mg
Activity [27]: Dose-dependent effect
Activity [28]: Dose-dependent effect
Activity [29]: 60.3%
Activity [30]: Dose-dependent effect
Activity [31]: 64.5%
Activity [32]: Dose-dependent effect
Activity [33]: Active
Activity [34]: 87.7%
Activity [35]: 14.1 mg
Activity [36]: 87.7%
Activity [37]: 5.6 mg
Activity [38]: 5.9 mg

C[C@]12C=CC(=O)C=C1CC[C@@H]1[C@@H]2[C@@H](O)C[C@@]2(C)[C@H]1CC[C@]2(O)C(=O)CO [PREDNISOLONE]
Activity [39]: 5.6 mg
Activity [40]: 5.6 mg
Activity [41]: 5.6 mg
Activity [42]: 5.7 mg
Activity [43]: 5.4 mg
